Experimental data collected from several papers.
Target: Angiopoietin-1 receptor (TEK, Homo sapiens, UniProt Q02763)

With CNC(=O)[C@@H]1CC[C@@H](n2c(-c3ccc4cnccc4c3)nc3ccc(C(=O)NCc4cccc(C(N)=O)c4)cc32)C1 the remaining binding was 100% (binding, competition with immobilised ligand; 1 µM).
O=C(c1ccc(Nc2nccc(-c3cc4ccccc4s3)n2)cc1)N1CCC(N2CCCC2)CC1 has a remaining binding of 31% (binding, competition with immobilised ligand; 1 µM).
For C[C@@H](c1cccc(C#N)c1)n1cc(Cl)cc(C(N)=O)c1=N, the remaining binding was 90% (cell-free assay, competition with immobilised ligand; 1 µM).
The remaining binding of CN(C)c1nccc(-c2cnn3ncccc23)n1 is reported as 100% (binding; 1 µM).
With C[C@@H](c1ccc(-n2cnc3c(N)ncnc32)cc1)N1CCc2nn(C)c(Cc3ccccc3)c2C1=O the remaining binding was 81% (binding, competition with immobilised ligand; 0.1 µM).
CCN1CCN(Cc2ccc(C(=O)Nc3ccc(C)c(Oc4ccc5c(c4)CC(=O)N5)c3)cc2C(F)(F)F)CC1 has a remaining binding of 100% (binding, competition with immobilised ligand; 1 µM).
CC(=O)C1=C(C)N(c2cccc(C(F)(F)F)c2)C(=O)N[C@@H]1c1ccc(C#N)nc1 has a remaining binding of 100% (cell-free assay, competition with immobilised ligand; 1 µM).
The remaining binding of CN(c1nccc(-c2cnn3ncccc23)n1)C1CC1 is reported as 100% (binding; 1 µM).
With CS(=O)(=O)N1CCCC(NC(=O)[C@H](CCC2CCCCC2)NC(=O)c2ccc(CNc3ncnc4c3nnn4-c3ccccc3)cc2)C1 (stereo partly shown) the remaining binding was 73% (cell-free assay, competition with immobilised ligand; 0.1 µM).
With Nc1ncc2c(n1)-c1c([nH]c3ccc(C#CC4CC4)cc13)CCCC2 the remaining binding was 100% (binding, competition with immobilised ligand; 1 µM).
c1cnn2ncc(-c3ccnc(N4CCC45COC5)n3)c2c1 gave a remaining binding of 83% (binding; 1 µM).
CC(C)(C)c1ccc(-c2nc(CBr)nn2-c2cccc(O)c2)cc1 gave a remaining binding of 99% (cell-free assay, competition with immobilised ligand; 10 µM).
The remaining binding of O=C1CCc2cc(Nc3cc(OC4CCOCC4)c([N+](=O)[O-])cc3Cl)ccc2N1 is reported as 76% (cell-free assay, competition with immobilised ligand; 1 µM).
N[C@H]1CCN(c2nccc(-c3cnn4ncccc34)n2)C1 gave a remaining binding of 84% (binding; 1 µM).
CCS(=O)(=O)c1cc2cc(C[C@@](O)(CC(C)(C)c3ccc(F)cc3C(N)=O)C(F)(F)F)[nH]c2cn1 has a remaining binding of 94% (cell-free assay, competition with immobilised ligand; 1 µM).
F[C@@H]1CCN(c2nccc(-c3cnn4ncccc34)n2)C1 gave a remaining binding of 100% (binding; 1 µM).
With C[C@@H]1CN(c2cc(-c3nn(C)c4ccc(OC5(C)CC5)cc34)ncn2)C[C@H](C)O1 the remaining binding was 94% (cell-free assay, competition with immobilised ligand; 1 µM).
O=C(c1ccc(Nc2ncc(Cl)c(-c3cc4ccccc4s3)n2)cc1)N1CCC(N2CCCC2)CC1 has a remaining binding of 19% (binding, competition with immobilised ligand; 1 µM).
The remaining binding of COc1cc(-c2cn(C3CCc4ccccc4N(CC(F)(F)F)C3=O)nn2)ccc1-n1ccc(C)n1 (stereo not shown) is reported as 81% (cell-free assay, competition with immobilised ligand; 1 µM).
With Cc1cnc(Nc2ccc(C(=O)N3CCC(N4CCCC4)CC3)cc2)nc1-c1cc2ccccc2s1 the remaining binding was 11% (binding, competition with immobilised ligand; 1 µM).
The remaining binding of C[C@H]1CCN(c2nccc(-c3cnn4ncccc34)n2)C1 is reported as 82% (binding; 1 µM).
COc1cnc(Nc2cccc(S(N)(=O)=O)c2)nc1N1CCN(c2ccccc2)C(=O)C1 gave a remaining binding of 100% (binding, competition with immobilised ligand; 1 µM).
C[C@@H]1CN(c2ccc3ncc(-c4ccc5[nH]nc(C6CC6)c5c4)n3n2)C[C@H](C)O1 has a remaining binding of 100% (binding, competition with immobilised ligand; 0.5 µM).
The remaining binding of CN(CCCC(F)(F)F)c1nccc(-c2cnn3ncccc23)n1 is reported as 100% (binding; 1 µM).
O=C(NCC1CCOCC1)c1n[nH]cc1NC(=O)c1c(F)cccc1F gave a remaining binding of 100% (binding, competition with immobilised ligand; 1 µM).
